# Reference: ChEMBL document CHEMBL1140196, “Synthesis and biological activities of some new fluorinated coumarins and 1-aza coumarins” (Eur J Med Chem, 2008)
# Legend:
# [1] = tested on: Escherichia coli; experiment: Antibacterial activity against Escherichia coli at 100 ug/mL after 48 hrs by cup-plate method; assay type: functional
# [2] = tested on: Escherichia coli; experiment: Antibacterial activity against Escherichia coli at 50 ug/mL after 48 hrs by cup-plate method; assay type: functional
# [3] = tested on: Escherichia coli; experiment: Antibacterial activity against Escherichia coli at 25 ug/mL after 48 hrs by cup-plate method; assay type: functional; conditions: for zone of inhibition at 25 µg/mL: read-out: IZ
# [4] = tested on: Bacillus; experiment: Antibacterial activity against […] at 100 ug/mL after 48 hrs by cup-plate method; assay type: functional
# [5] = tested on: Bacillus; experiment: Antibacterial activity against […] at 50 ug/mL after 48 hrs by cup-plate method; assay type: functional
# [6] = tested on: Bacillus; experiment: Antibacterial activity against […] at 25 ug/mL after 48 hrs by cup-plate method; assay type: functional; conditions: for zone of inhibition at 25 µg/mL: read-out: IZ
# [7] = tested on: Aspergillus niger; experiment: Antifungal activity against Aspergillus niger at 100 ug/mL after 48 hrs by cup-plate method; assay type: functional
# [8] = tested on: Aspergillus niger; experiment: Antifungal activity against Aspergillus niger at 50 ug/mL after 48 hrs by cup-plate method; assay type: functional
# [9] = tested on: Aspergillus niger; experiment: Antifungal activity against Aspergillus niger at 25 ug/mL after 48 hrs by cup-plate method; assay type: functional; conditions: for zone of inhibition at 25 µg/mL: read-out: IZ
# [10] = tested on: Macrophomina phaseolina; experiment: Antifungal activity against Rhizoctonia bataticola at 100 ug/mL after 48 hrs by cup-plate method; assay type: functional
# [11] = tested on: Macrophomina phaseolina; experiment: Antifungal activity against Rhizoctonia bataticola at 50 ug/mL after 48 hrs by cup-plate method; assay type: functional
# [12] = tested on: Macrophomina phaseolina; experiment: Antifungal activity against Rhizoctonia bataticola at 25 ug/mL after 48 hrs by cup-plate method; assay type: functional
# [13] = Acute toxicity in ip dosed albino mouse after 24 hrs; assay type: organism-based; conditions: in vivo
# Procedure, shortened: (§1)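 Groups of six albino mice (20–25 g), fasted overnight, dosed once orally or intraperitoneally at 100 to 1000 mg kg^-1 body weight. Observed for 24 h for mortality and signs of acute toxicity (altered motor activity, tremors, convulsion, sedation, lacrimation). LD50 cut-off set at the highest dose tested, 1000 mg kg^-1.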
# [14] = Acute toxicity in po dosed albino mouse after 24 hrs; assay type: organism-based; conditions: in vivo; procedure, shortened: as §1
# [15] = tested on: Rattus norvegicus; experiment: Gastrointestinal toxicity in Wistar rat assessed as ulcerogenic effect at 400 mg/kg, po administered twice at 2 hrs interval after 4 hrs; assay type: organism-based; parameters: dose 400 mg/kg, route oral; conditions: in vivo
# Procedure, shortened: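 Male Wistar rats fasted 36 h, then given 400 mg/kg orally twice, 2 h apart. Animals killed 4 h later and the stomach examined for lesions; ulcer index recorded.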
# [16] = tested on: Mus musculus; experiment: Analgesic activity in albino mouse assessed as inhibition of acetic acid-induced writhing at 10 mg/kg, po; assay type: functional
# Procedure, shortened: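 Acetic acid writhing test: 0.6% acetic acid at 0.1 ml/10 g given intraperitoneally to albino mice of both sexes (18–22 g). Compounds given orally at 10 mg/kg as a suspension in 5% carboxymethyl cellulose. Indomethacin 10 mg/kg was the reference under the same conditions.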
# [17] = tested on: Rattus norvegicus; experiment: Antiinflammatory activity in Wistar rat assessed as inhibition of formalin-induced paw oedema volume at 100 mg/kg, po administered 30 mins before formalin challenge after 1 hr relative to control; assay type: functional
# Procedure, shortened: (§2)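 Oral dosing at 100 mg/kg as a 2% CMC suspension, 30 min before injecting 3.5% formalin into the paw. Groups of six Wistar rats of either sex. Paw volume read by mercury-displacement plethysmograph at 0 h (right after formalin) and at 1, 2, 3, 4 and 5 h. Percent inhibition versus plain 2% CMC controls; SEM reported.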
# [18] = tested on: Rattus norvegicus; experiment: Antiinflammatory activity in Wistar rat assessed as inhibition of formalin-induced paw oedema volume at 100 mg/kg, po administered 30 mins before formalin challenge after 2 hrs relative to control; assay type: functional; procedure, shortened: as §2
# [19] = tested on: Rattus norvegicus; experiment: Antiinflammatory activity in Wistar rat assessed as inhibition of formalin-induced paw oedema volume at 100 mg/kg, po administered 30 mins before formalin challenge after 3 hrs relative to control; assay type: functional; procedure, shortened: as §2
# [20] = tested on: Rattus norvegicus; experiment: Antiinflammatory activity in Wistar rat assessed as inhibition of formalin-induced paw oedema volume at 100 mg/kg, po administered 30 mins before formalin challenge after 4 hrs relative to control; assay type: functional; procedure, shortened: as §2
# [21] = tested on: Rattus norvegicus; experiment: Antiinflammatory activity in Wistar rat assessed as inhibition of formalin-induced paw oedema volume at 100 mg/kg, po administered 30 mins before formalin challenge after 5 hrs relative to control; assay type: functional; procedure, shortened: as §2
# [22] = tested on: Rattus norvegicus; experiment: Gastrointestinal toxicity in Wistar rat assessed as ulcerogenic effect at 10 mg/kg, po administered twice at 2 hrs interval after 4 hrs; assay type: organism-based; parameters: dose 10 mg/kg, route oral; conditions: in vivo
# Procedure, shortened: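 Male Wistar rats fasted 36 h, then given indomethacin suspended in 1% CMC orally at 2 × 10 mg/kg, 2 h apart. Animals killed after 4 h and the stomach examined for lesions; ulcer index recorded.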
# [23] = tested on: Rattus norvegicus; experiment: Antiinflammatory activity in Wistar rat assessed as inhibition of formalin-induced paw oedema volume at 10 mg/kg, po administered 30 mins before formalin challenge after 1 hr relative to control; assay type: functional
# Procedure, shortened: (§3)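 Reference arm of the formalin paw-oedema test: oral dose of 10 mg/kg, 30 min before 3.5% formalin, in groups of six Wistar rats of either sex. Paw volume read by mercury-displacement plethysmograph at 0 to 5 h. Percent inhibition versus 2% CMC vehicle controls.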
# [24] = tested on: Rattus norvegicus; experiment: Antiinflammatory activity in Wistar rat assessed as inhibition of formalin-induced paw oedema volume at 10 mg/kg, po administered 30 mins before formalin challenge after 2 hrs relative to control; assay type: functional; procedure, shortened: as §3
# [25] = tested on: Rattus norvegicus; experiment: Antiinflammatory activity in Wistar rat assessed as inhibition of formalin-induced paw oedema volume at 10 mg/kg, po administered 30 mins before formalin challenge after 3 hrs relative to control; assay type: functional; procedure, shortened: as §3
# [26] = tested on: Rattus norvegicus; experiment: Antiinflammatory activity in Wistar rat assessed as inhibition of formalin-induced paw oedema volume at 10 mg/kg, po administered 30 mins before formalin challenge after 4 hrs relative to control; assay type: functional; procedure, shortened: as §3
# [27] = tested on: Rattus norvegicus; experiment: Antiinflammatory activity in Wistar rat assessed as inhibition of formalin-induced paw oedema volume at 10 mg/kg, po administered 30 mins before formalin challenge after 5 hrs relative to control; assay type: functional; procedure, shortened: as §3
Structure (SMILES),inhibition at 100 µg/mL [1],inhibition at 50 µg/mL [2],inhibition at 25 µg/mL [3],zone of inhibition at 25 µg/mL [3],inhibition at 100 µg/mL [4],inhibition at 50 µg/mL [5],inhibition at 25 µg/mL [6],inhibition at 100 µg/mL [7],inhibition at 50 µg/mL [8],inhibition at 25 µg/mL [9],inhibition at 100 µg/mL [10],inhibition at 50 µg/mL [11],inhibition at 25 µg/mL [12],LD50 at 24 h [13],LD50 at 24 h [14],UI [15],inhibition in vivo at 10 mg/kg [16],inhibition in vivo at 100 mg/kg [17],inhibition in vivo at 100 mg/kg [18],inhibition in vivo at 100 mg/kg [19],also measured
Cc1ccc2c(CNc3ccc(F)cc3)cc(=O)oc2c1,73%,46%,27%,58 mm,74%,55%,28%,67%,33%,14%,70%,49%,26%,> 800 mg/kg,> 1000 mg/kg,64.93,3.96%,62%,37%,54%,zone of inhibition at 25 µg/mL [6]: 60 mm; zone of inhibition at 25 µg/mL [9]: 40 mm; inhibition in vivo at 100 mg/kg [20]: 67%; inhibition in vivo at 100 mg/kg [21]: 83%
O=c1cc(COc2ccc(F)cc2)c2cc(Cl)ccc2[nH]1,81%,62%,45%,88 mm,80%,51%,28%,75%,44%,29%,84%,68%,50%,> 800 mg/kg,> 1000 mg/kg,71.42,26.9%,39%,28%,57%,zone of inhibition at 25 µg/mL [6]: 60 mm; zone of inhibition at 25 µg/mL [9]: 62 mm; inhibition in vivo at 100 mg/kg [20]: 71%; inhibition in vivo at 100 mg/kg [21]: 80%
COc1ccc2c(c1)c(CC(=O)O)c(C)n2C(=O)c1ccc(Cl)cc1 [INDOMETHACIN],,,,,,,,,,,,,,15 mg/kg,25 mg/kg,,46.2%,,,,UI [22]: 185.14; inhibition in vivo at 10 mg/kg [23]: 35%; inhibition in vivo at 10 mg/kg [24]: 43%; inhibition in vivo at 10 mg/kg [25]: 75%; inhibition in vivo at 10 mg/kg [26]: 76%; inhibition in vivo at 10 mg/kg [27]: 85%
O=c1cc(COc2ccc(F)cc2)c2cc(Cl)ccc2o1,94%,60%,51%,92 mm,97%,71%,64%,89%,71%,61%,89%,74%,65%,> 700 mg/kg,> 1000 mg/kg,66.66,56.2%,39%,38%,58%,inhibition in vivo at 100 mg/kg [20]: 71%; inhibition in vivo at 100 mg/kg [21]: 80%
O=c1cc(CNc2ccc(F)cc2)c2cc(Cl)ccc2[nH]1,70%,50%,26%,60 mm,76%,41%,22%,77%,47%,35%,75%,56%,44%,> 700 mg/kg,> 1000 mg/kg,58.57,7.99%,9%,12%,46%,zone of inhibition at 25 µg/mL [6]: 52 mm; zone of inhibition at 25 µg/mL [9]: 70 mm; inhibition in vivo at 100 mg/kg [20]: 59%; inhibition in vivo at 100 mg/kg [21]: 77%
O=c1cc(CNc2ccc(F)cc2)c2ccc(Cl)cc2[nH]1,73%,54%,32%,68 mm,78%,44%,27%,80%,52%,41%,79%,62%,48%,> 700 mg/kg,> 1000 mg/kg,61.42,28.6%,4%,4%,42%,zone of inhibition at 25 µg/mL [6]: 58 mm; zone of inhibition at 25 µg/mL [9]: 78 mm; inhibition in vivo at 100 mg/kg [20]: 57%; inhibition in vivo at 100 mg/kg [21]: 77%
